Active and inactive are the calls of the source. No cut-off for these calls is given here.
Columns and labels:
MOLT-4 = assay: Growth inhibition of human MOLT4 cells; format: functional
In short: (§1)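 NCI-60 cell lines grown in RPMI 1640 with 5% FBS and 2 mM L-glutamine, plated at 5,000–40,000 cells/well and preincubated 24 h. Time-zero plates were TCA-fixed. Drug was given at five concentrations (10-fold or ½-log dilutions from DMSO stock) for 48 h at 37°C. Cells were TCA-fixed, stained with SRB, and read at 515 nm. GI50 is where [(Ti−Tz)/(C−Tz)]×100 = 50.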

A549 = assay: Growth inhibition of human A549 cells; format: functional; in short: as §1
NCI-H460 [1] = assay: Growth inhibition of human NCI-H460 cells; format: functional; in short: as §1
HCT-116 = assay: Growth inhibition of human HCT116 cells; format: functional; in short: as §1
OVCAR-3 = assay: Growth inhibition of human OVCAR3 cells; format: functional; in short: as §1
OVCAR-8 = assay: Growth inhibition of human OVCAR8 cells; format: functional; in short: as §1
786-0 = assay: Growth inhibition of human 786-0 cells; format: functional; in short: as §1
A498 = assay: Growth inhibition of human A498 cells; format: functional; in short: as §1
ACHN = assay: Growth inhibition of human ACHN cells; format: functional; in short: as §1
CAKI-1 = assay: Growth inhibition of human Caki1 cells; format: functional; in short: as §1
RXF 393 = assay: Growth inhibition of human RXF393 cells; format: functional; in short: as §1
SN12C = assay: Growth inhibition of human SN12C cells; format: functional
In short: (§2)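 NCI-60 panel SRB assay. Cells in RPMI 1640 with 5% FBS and 2 mM L-glutamine, plated at 5,000-40,000 cells/well and grown 24 h before dosing; time-zero plates TCA-fixed. Five concentrations (10-fold or ½ log dilutions, from DMSO stock) applied for 48 h at 37°C. TCA fixation (16% final for suspension cells), SRB stain, absorbance 515 nm; GI50 from net protein increase versus control.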

TK-10 = assay: Growth inhibition of human TK10 cells; format: functional; in short: as §2
UO-31 = assay: Growth inhibition of human UO31 cells; format: functional; in short: as §2
DU-145 = assay: Growth inhibition of human DU145 cells; format: functional; in short: as §1
[2] = Growth inhibition of human NCI60 cells; format: functional; in short: as §1
NCI-H460 [3] = assay: Cytotoxicity against human NCI-H460 cells assessed as cell death at 50 nM after 12 hrs by Hoechst-33342 staining and propidium iodide staining; format: functional, cell-based; details: NCI-H460, 12 h
In short: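 NCI-H460 cells were seeded at 50,000 cells/well for 12 h, then exposed 12 h in serum-free medium (DMSO <0.1%). Cells were stained with Hoechst 33342 (10 µg/ml) and propidium iodide (20 µg/ml) for 30 min at 37°C. Condensed or fragmented nuclei were scored by fluorescence microscopy, and apoptotic index = apoptotic/total nuclei ×100. Duplicate wells, ≥3 runs (N = 6).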

NCI-H460 [4] = assay: Induction of apoptosis human NCI-H460 cells assessed as cellular degradation at 50 nM after 12 hrs by Hoechst-33342 staining; format: functional
In short: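 NCI-H460 seeded 50,000 cells/well for 12 h, then exposed 12 h in serum-free medium (DMSO <0.1%). Stained 30 min at 37°C with 10 µg/ml Hoechst 33342 plus 20 µg/ml propidium iodide. Condensed or fragmented nuclei scored by fluorescence microscopy; apoptotic index = apoptotic/total nuclei ×100. 2 replicate wells, ≥3 runs (N = 6).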

NCI-H460 [5] = assay: Growth inhibition of human NCI-H460 cells after 48 hrs by MTT assay; format: functional; details: NCI-H460, 48 h
In short: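 NCI-H460 cells in RPMI 1640 with 10% FBS were seeded at 10,000 cells/well for 12 h. Drug was diluted 1000× from DMSO into 1% FBS medium (DMSO <0.1%). Time-course runs used 50 nM; dose–response runs used 48 h exposure. Viability was read by MTT (4 h), with formazan dissolved in DMSO for 45 min and read at 562 nm. Triplicate wells, ≥3 runs (N = 9), two-way ANOVA.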

CCRF-CEM = assay: Growth inhibition of human CCRF-CEM cells; format: functional; in short: as §1
HL-60(TB) = assay: Growth inhibition of human HL-60(TB) cells; format: functional; in short: as §1
K562 = assay: Growth inhibition of human K562 cells; format: functional; in short: as §1
[6] = Growth inhibition of human […] cells; format: functional; in short: as §1
SR = assay: Growth inhibition of human SR cells; format: functional; in short: as §2
EKVX = assay: Growth inhibition of human EKVX cells; format: functional; in short: as §1
HOP-62 = assay: Growth inhibition of human HOP62 cells; format: functional; in short: as §1
HOP-92 = assay: Growth inhibition of human HOP92 cells; format: functional; in short: as §1
NCI-H226 = assay: Growth inhibition of human NCI-H226 cells; format: functional; in short: as §1
NCI-H23 = assay: Growth inhibition of human NCI-H23 cells; format: functional; in short: as §1
NCI-H322M = assay: Growth inhibition of human NCI-H322M cells; format: functional; in short: as §1
NCI-H522 = assay: Growth inhibition of human NCI-H522 cells; format: functional; in short: as §1
COLO 205 = assay: Growth inhibition of human COLO205 cells; format: functional; in short: as §1
HCC 2998 = assay: Growth inhibition of human HCC2998 cells; format: functional; in short: as §1
HCT-15 = assay: Growth inhibition of human HCT15 cells; format: functional; in short: as §1
HT-29 = assay: Growth inhibition of human HT-29 cells; format: functional; in short: as §1
KM12 = assay: Growth inhibition of human KM12 cells; format: functional; in short: as §1
SW-620 = assay: Growth inhibition of human SW620 cells; format: functional; in short: as §2
SF-268 = assay: Growth inhibition of human SF268 cells; format: functional; in short: as §1
SF-295 = assay: Growth inhibition of human SF295 cells; format: functional; in short: as §1
SF-539 = assay: Growth inhibition of human SF539 cells; format: functional; in short: as §1
SNB-19 = assay: Growth inhibition of human SNB19 cells; format: functional; in short: as §2
SNB-75 = assay: Growth inhibition of human SNB75 cells; format: functional; in short: as §2
U-251 = assay: Growth inhibition of human U251 cells; format: functional; in short: as §2
M14 = assay: Growth inhibition of human M14 cells; format: functional; in short: as §1
Malme-3M = assay: Growth inhibition of human MALME-3M cells; format: functional; in short: as §1
SK-MEL-2 = assay: Growth inhibition of human SK-MEL-2 cells; format: functional; in short: as §1
SK-MEL-28 = assay: Growth inhibition of human SK-MEL-28 cells; format: functional; in short: as §2
SK-MEL-5 = assay: Growth inhibition of human SK-MEL-5 cells; format: functional; in short: as §2
UACC-257 = assay: Growth inhibition of human UACC257 cells; format: functional; in short: as §2
UACC-62 = assay: Growth inhibition of human UACC62 cells; format: functional; in short: as §2
IGROV-1 = assay: Growth inhibition of human IGROV1 cells; format: functional; in short: as §1
OVCAR-4 = assay: Growth inhibition of human OVCAR4 cells; format: functional; in short: as §1
OVCAR-5 = assay: Growth inhibition of human OVCAR5 cells; format: functional; in short: as §1
SK-OV-3 = assay: Growth inhibition of human SKOV3 cells; format: functional; in short: as §2
PC-3 = assay: Growth inhibition of human PC3 cells; format: functional; in short: as §1
MCF7 = assay: Growth inhibition of human MCF7 cells; format: functional; in short: as §1
NCI/ADR-RES = assay: Growth inhibition of human NCI/ADR-RES cells; format: functional; in short: as §1
MDA-MB-231 = assay: Growth inhibition of human MDA-MB-231 cells; format: functional; in short: as §1
[7] = Growth inhibition of human Hs 578T cells; format: functional; in short: as §1
MDA-MB-435 = assay: Growth inhibition of human MDA-MB-435 cells; format: functional; in short: as §1
MDA-N = assay: Growth inhibition of human MDA-N cells; format: functional; in short: as §1
BT-549 = assay: Growth inhibition of human BT549 cells; format: functional; in short: as §1
T47D = assay: Growth inhibition of human T47D cells; format: functional; in short: as §2
LOX IMVI = assay: Growth inhibition of human LOXIMVI cells; format: functional; in short: as §1

With `C[C@H]1O[C@@H](O[C@H]2CC[C@@]3(C)[C@H](CC[C@@H]4[C@@H]3CC[C@]3(C)[C@@H](C5=CC(=O)OC5)CC[C@]43O)C2)C[C@H](O)[C@@H]1O` the “growth inhibition (GI)” value (MOLT-4) was “Active”, the “growth inhibition (GI)” value (A549) was “Active” and the “growth inhibition (GI)” value (NCI-H460 [1]) was “Active”. For the same compound, the “growth inhibition (GI)” value (HCT-116) was “Active”, the “growth inhibition (GI)” value (OVCAR-3) was “Active” and the “growth inhibition (GI)” value (OVCAR-8) was “Active”. The “growth inhibition (GI)” value (786-0) was “Active”, the “growth inhibition (GI)” value (A498) was “Active” and the “growth inhibition (GI)” value (ACHN) was “Active”. For the same compound, the “growth inhibition (GI)” value (CAKI-1) was “Active”, the “growth inhibition (GI)” value (RXF 393) was “Active” and the “growth inhibition (GI)” value (SN12C) was “Active”. The “growth inhibition (GI)” value (TK-10) was “Active”, the “growth inhibition (GI)” value (UO-31) was “Active” and the “growth inhibition (GI)” value (DU-145) was “Active”. It also gave a GI50 [2] of 25 nM, an IC50 (NCI-H460 [3]) of 74.8 nM and an Activity (NCI-H460 [4]) of 28.8%. It also gave a GI50 (NCI-H460 [5]) of 3.8 nM.

`C[C@@H]1O[C@@H](O[C@H]2CC[C@@]3(C)[C@H](CC[C@@H]4[C@@H]3CC[C@]3(C)[C@@H](C5=CC(=O)OC5)CC[C@]43O)C2)[C@H](O)[C@H](O)[C@H]1O` gave a GI50 (CCRF-CEM) of under 10 nM, a GI50 (HL-60(TB)) of under 10 nM and a GI50 (K562) of under 10 nM. The GI50 (MOLT-4) was under 10 nM, the GI50 [6] was under 10 nM and the GI50 (SR) was under 10 nM. For the same compound, the GI50 (A549) was under 10 nM, the GI50 (EKVX) was under 10 nM and the GI50 (HOP-62) was under 10 nM. It also gave a GI50 (HOP-92) of under 10 nM, a GI50 (NCI-H226) of under 10 nM and a GI50 (NCI-H23) of under 10 nM. For the same compound, the GI50 (NCI-H322M) was under 10 nM, the GI50 (NCI-H460 [1]) was under 10 nM and the GI50 (NCI-H522) was under 10 nM. It also gave a GI50 (COLO 205) of under 10 nM, a GI50 (HCC 2998) of under 10 nM and a GI50 (HCT-116) of under 10 nM. The GI50 (HCT-15) was under 10 nM, the GI50 (HT-29) was under 10 nM and the GI50 (KM12) was under 10 nM. For the same compound, the GI50 (SW-620) was under 10 nM, the GI50 (SF-268) was under 10 nM and the GI50 (SF-295) was under 10 nM. For the same compound, the GI50 (SF-539) was under 10 nM, the GI50 (SNB-19) was under 10 nM and the GI50 (SNB-75) was under 10 nM. The GI50 (U-251) was under 10 nM, the GI50 (M14) was under 10 nM and the GI50 (Malme-3M) was under 10 nM. For the same compound, the GI50 (SK-MEL-2) was under 10 nM, the GI50 (SK-MEL-28) was under 10 nM and the GI50 (SK-MEL-5) was under 10 nM. It also gave a GI50 (UACC-257) of under 10 nM, a GI50 (UACC-62) of under 10 nM and a GI50 (IGROV-1) of under 10 nM. The GI50 (OVCAR-3) was under 10 nM, the GI50 (OVCAR-4) was under 10 nM and the GI50 (OVCAR-5) was under 10 nM. It also gave a GI50 (OVCAR-8) of under 10 nM, a GI50 (SK-OV-3) of under 10 nM and a GI50 (786-0) of under 10 nM. The GI50 (A498) was under 10 nM, the GI50 (ACHN) was under 10 nM and the GI50 (CAKI-1) was under 10 nM. For the same compound, the GI50 (RXF 393) was under 10 nM, the GI50 (SN12C) was under 10 nM and the GI50 (TK-10) was under 10 nM. For the same compound, the GI50 (UO-31) was under 10 nM, the GI50 (PC-3) was under 10 nM and the GI50 (DU-145) was under 10 nM. For the same compound, the GI50 (MCF7) was under 10 nM, the GI50 (NCI/ADR-RES) was under 10 nM and the GI50 (MDA-MB-231) was under 10 nM. The GI50 [7] was under 10 nM, the GI50 (MDA-MB-435) was under 10 nM and the GI50 (MDA-N) was under 10 nM. It also gave a GI50 (BT-549) of under 10 nM, a GI50 (T47D) of under 10 nM and a GI50 [2] of 1 nM. For the same compound, the IC50 (NCI-H460 [3]) was 46.7 nM, the Activity (NCI-H460 [4]) was “Active” and the Activity (NCI-H460 [4]; record 2) was 45.8%. It also gave a GI50 (LOX IMVI) of under 10 nM.

From ChEMBL document CHEMBL1649102, “Stereochemical survey of digitoxin monosaccharides: new anticancer analogues with enhanced apoptotic activity and growth inhibitory effect on human non-small cell lung cancer cell” (ACS Med Chem Lett, 2011)
